Results reported in article PMC3129651 (Pharmaceutical research, 2010).
Entries after “also recorded” stand apart in the source; their conditions may differ. Counter-ions that a name gives are not always drawn. Like-named read-outs stand apart in the source and are kept apart here. Blank lines part the entries; values can stand above or below the molecule they belong to.

Assays:
Oct [1] = assay type: in vitro ADME; settings: suspended rat hepatocytes, 14C-TEA 20μM, 20μM glycyrrhizic acid; for initial 14C-TEA uptake in the presence of inhibitor: 200μM clonidine, 10μM desipramine
[2] = test system: suspended WT rat hepatocytes; assay type: in vitro ADME; settings: 99mTc-MEB 5μCi/mL, 20μM rifamycin SV, 20μM glycyrrhizic acid, 200μM clonidine, 10μM desipramine, 5μM decynium 22, 10μM ketoprofen
[3] = test system: suspended human hepatocytes; assay type: in vitro ADME; settings: 99mTc-MEB 5μCi/mL, 20μM rifamycin SV, 200μM clonidine, 10μM desipramine, 5μM decynium 22, 10μM ketoprofen
OATP1B3 = settings: inhibition of OATP1B3; cited from earlier work
Oat2 = target: T1, Oat2 (Rattus norvegicus, UniProt Q5RLM2); experiment: 3H-PAH uptake over 60 min in freshly isolated rat hepatocytes; assay type: in vitro ADME; settings: 50μM MK571 in the incubation medium
T1 sequence (Q5RLM2 1-535): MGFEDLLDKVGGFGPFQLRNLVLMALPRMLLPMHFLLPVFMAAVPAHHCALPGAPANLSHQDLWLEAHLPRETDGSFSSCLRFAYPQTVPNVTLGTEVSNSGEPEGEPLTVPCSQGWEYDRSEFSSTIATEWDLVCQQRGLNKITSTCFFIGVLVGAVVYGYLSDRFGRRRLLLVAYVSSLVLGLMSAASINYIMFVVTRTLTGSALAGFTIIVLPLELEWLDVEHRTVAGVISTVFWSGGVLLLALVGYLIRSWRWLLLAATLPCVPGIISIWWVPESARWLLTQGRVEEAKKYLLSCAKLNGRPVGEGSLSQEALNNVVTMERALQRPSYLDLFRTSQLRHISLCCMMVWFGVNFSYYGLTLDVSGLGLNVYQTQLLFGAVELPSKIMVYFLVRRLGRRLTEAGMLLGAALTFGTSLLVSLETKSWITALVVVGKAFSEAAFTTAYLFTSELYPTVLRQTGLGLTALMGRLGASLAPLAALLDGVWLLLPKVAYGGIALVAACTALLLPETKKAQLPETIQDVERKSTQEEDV

Oatp [4] = assay type: in vitro ADME; settings: suspended WT rat hepatocytes; 3H-E217G 1μM; inhibitor 20μM
[5] = rats, 0.25 mCi dose, 30 min after intravenous administration; cited from earlier work
[6] = test system: WT rat sandwich-cultured hepatocytes; experiment: 20-min efflux study in day 4 WT rat sandwich-cultured hepatocytes; assay type: in vitro ADME
Method in brief: (§1)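 Male Wistar WT or Mrp2-deficient TR⁻ rat hepatocytes were seeded on collagen I 6-well plates (~1.5 × 10^6 cells/well TR, 1.75 × 10^6 WT), overlaid with Matrigel and used on day 4. They were preloaded for 20 min at 37°C with 99mTc probe (5 μCi/mL) in standard HBSS. Efflux then ran 20 min at 37°C in standard (basolateral) or Ca2+-free HBSS (basolateral + canalicular), with 100 μM MK571, 20 μM GF120918 or 0.6% DMSO. Decay-corrected gamma counts of medium and lysate were taken, and efflux was expressed as % of preloaded mass. n=4 WT, 3 TR livers, triplicate.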

[7] = test system: suspended rat hepatocytes; experiment: Preliminary uptake time course in suspended rat hepatocytes sampling over 60min
[8] = test system: TR^− rat sandwich-cultured hepatocytes; assay type: in vitro ADME
Method in brief: as §1

[9] = test system: human sandwich-cultured hepatocytes; experiment: 20-min efflux study in day 7 human sandwich-cultured hepatocytes; assay type: in vitro ADME
[10] = cited from earlier work
[11] = test system: WT sandwich-cultured rat hepatocytes; experiment: 10-min accumulation study; assay type: in vitro ADME; settings: 2μM GF120918; siNT- and siBcrp-infected rat SCH
OATP [12] = experiment: Initial uptake of 3H-E217G in suspended human hepatocytes with inhibitors; assay type: in vitro ADME; settings: 3H-E217G 1μM, 20μM rifamycin SV
OCT [13] = experiment: Initial uptake of 14C-TEA in suspended human hepatocytes with inhibitors; assay type: in vitro ADME; settings: 14C-TEA 20μM, 5μM decynium 22
[14] = test system: suspended rat hepatocytes
[15] = control WT rat SCH, 5μCi/mL, 20min preload
[16] = TR- rat SCH, 5μCi/mL, 20min preload
[17] = human SCH, control, 5μCi/mL, 20min preload

SMILES: Clc1cccc(Cl)c1N=C1NCCN1 [clonidine]
initial 14C-TEA uptake in the presence of inhibitor (Oct [1]): 23.7 % of control
initial 99mTc-MEB uptake in the presence of inhibitor [2]: marginal effects
initial 99mTc-MEB uptake in the presence of inhibitor [3]: marginal effects

effect of inhibitor on 3H-PAH uptake (Oat2): not significantly influenced
SMILES: CN(C)C(=O)CCSC(SCCC(=O)O)c1cccc(/C=C/c2ccc3ccc(Cl)cc3n2)c1 (stereo not shown) [MK571, MK-571 sodium salt]
Ki (OATP1B3): 0.6 µM

SMILES: CC1(C)[C@@H](O[C@H]2O[C@H](C(=O)O)[C@@H](O)[C@H](O)[C@H]2O[C@@H]2O[C@H](C(=O)O)[C@@H](O)[C@H](O)[C@H]2O)CC[C@]2(C)[C@H]3C(=O)C=C4[C@@H]5C[C@@](C)(C(=O)O)CC[C@]5(C)CC[C@@]4(C)[C@]3(C)CC[C@@H]12 [glycyrrhizic acid]
initial 3H-E217G uptake in the presence of inhibitor (Oatp [4]): 23.8 % of control
reduction of 14C-TEA uptake compared to control (Oct [1]): 62.1%
initial 14C-TEA uptake in the presence of inhibitor (Oct [1]): 37.9 % of control
initial 99mTc-MEB uptake in the presence of inhibitor [2]: 39.5 % of control

SMILES: Cc1cc(C)c(NC(=O)CN(CC(=O)[O-])CC(=O)[O-])c(C)c1Br.Cc1cc(C)c(NC(=O)CN(CC(=O)[O-])CC(=O)[O-])c(C)c1Br.[99Tc+4] [^99mTc-MEB, ^99mTechnetium-mebrofenin]
dose recovered in the liver [5]: ~ 95%
basolateral efflux over 20 min [6, 15]: 25.0±6.7 % of total preloaded mass
canalicular efflux over 20 min [6, 15]: 15.3±5.7 % of total preloaded mass
hepatocellular content in cell lysate at the end of the 20-min efflux experiment, Rat Inhibitor ([6]; day 4 WT rat SCH, Inhibitor = 100μM MK571 for 99mTc-MEB and 20μM GF120918 for 99mTc-MIBI): 63.4 ± 4.8% of the total substrate mass preloaded
fraction of basolateral efflux ([6]; rat SCH): 62.0 % of total efflux
fraction of canalicular efflux ([6]; rat SCH): 38.0 % of total efflux
total efflux ([6]; rat SCH, 20-min efflux study design): 40.3±5.4%
linear range of uptake [7]: 1.5 min
basolateral efflux over 20 min [8, 16]: 31.8±6.2 % of total preloaded mass
canalicular efflux over 20 min [8, 16]: negligible; also recorded: completely ablated
hepatocellular content in cell lysate at the end of the 20-min efflux experiment, Rat TR- ([8]; day 4 TR- rat SCH, n=3): 78.8 ± 13.2% of the total substrate mass preloaded
canalicular efflux, human compared to rat SCH ([9]; 20-min efflux): ~ 3 fold
hepatocellular content in cell lysate at the end of the 20-min efflux experiment, Human Inhibitor ([9]; day 7 human SCH, Inhibitor = 100μM MK571 for 99mTc-MEB and 20μM GF120918 for 99mTc-MIBI): 27.7 ± 0.4% of the total substrate mass preloaded
fraction of basolateral efflux ([9]; human SCH): 26.7 % of total efflux
fraction of canalicular efflux ([9]; human SCH): 73.3 % of total efflux
total efflux ([9]; human SCH, 20-min efflux study design): 62.4±8.0%
basolateral efflux over 20 min [9, 17]: 16.7±0.6 % of total preloaded mass
canalicular efflux over 20 min [9, 17]: 45.8±8.6 % of total preloaded mass
dose recovered in bile ([10]; 2.3mCi dose intravenously, healthy human subjects, within 180 min): ~ 84%
dose recovered in urine ([10]; after 24 hours in humans): ~ 1.5 % of the dose
dose taken up by the liver ([10]; humans): More than 98%
hepatic excretion half-life ([10]; humans): 16 min

SMILES: COc1cc2c(cc1OC)CN(CCc1ccc(NC(=O)c3cccc4c(=O)c5cccc(OC)c5[nH]c34)cc1)CC2 [GF120918, N-(4-[2-(1,2,3,4-tetrahydro-6,7-dimethoxy-2-isoquinolinyl)ethyl]-phenyl)-9,10-dihydro-5-methoxy-9-oxo-4-acridine carboxamide]
effect on 99mTc-MIBI BEI and in vitro Clbiliary (biliary excretion) [11]: ablated; also recorded: inhibited completely
increase in hepatocellular accumulation (cells only) of 99mTc-MIBI [11]: ~ 2 fold
decrease of 99mTc-MIBI basolateral efflux ([6]; rat SCH, GF120918 20μM): ~ 2.3 fold
decrease of 99mTc-MIBI canalicular efflux ([6]; rat SCH, GF120918 20μM): 1.5 fold
decrease of 99mTc-MIBI basolateral efflux ([9]; human SCH, GF120918 20μM): ~ 2.9 fold
decrease of 99mTc-MIBI canalicular efflux ([9]; human SCH, GF120918 20μM): 2.1 fold

SMILES: CO[C@H]1/C=C/O[C@@]2(C)Oc3c(C)c(O)c4c(O)c(cc(O)c4c3C2=O)NC(=O)/C(C)=C\C=C\[C@H](C)[C@H](O)[C@@H](C)[C@@H](O)[C@@H](C)[C@H](OC(C)=O)[C@@H]1C [rifamycin SV]
initial 3H-E217G uptake in the presence of inhibitor (OATP [12]): 51.5 % of control
initial 3H-E217G uptake in the presence of inhibitor (Oatp [4]): 15.5 % of control
initial 99mTc-MEB uptake in the presence of inhibitor [2]: 20.7 % of control
initial 99mTc-MEB uptake in the presence of inhibitor [3]: 35.4 % of control

SMILES: CCN1/C(=C/c2ccc3ccccc3[n+]2CC)C=Cc2ccccc21.[I-] [decynium 22]
initial 99mTc-MEB uptake in the presence of inhibitor [2]: marginal effects
initial 14C-TEA uptake in the presence of inhibitor (OCT [13]): 54.2 % of control
initial 99mTc-MEB uptake in the presence of inhibitor [3]: marginal effects

SMILES: CC[N+](CC)(CC)CC [^14C-TEA, tetraethylammonium]
linear range of uptake [7]: 5 min

linear range of uptake [14]: 2.5 min
SMILES: C[C@]12CC[C@@H]3c4ccc(O)cc4CC[C@H]3[C@@H]1CC[C@@H]2O[C@@H]1O[C@H](C(=O)O)[C@@H](O)[C@H](O)[C@H]1O [^3H-E217G, Estradiol-17-β-D-glucuronide]
